The values that follow come from ChEMBL document CHEMBL4364248, “Discovery of 1,2,4-oxadiazole-Containing hydroxamic acid derivatives as histone deacetylase inhibitors potential application in cancer therapy” (Eur J Med Chem, 2019).

pIC50: −log10 of the molar value. The source made the active and inactive calls.

The test system of series [1] is A2780S. The experiment in a line: Antiproliferative activity against human A2780S cells after 72 hrs by MTT assay. It counts as functional, cell-based. For orientation: Tetrazolium dyes change colour on reduction, which living cells bring about.
Series [2] concerns JeKo-1. Put plainly: Induction of apoptosis in human JeKo1 cells assessed as late apoptotic cells at 10 nM after 48 hrs by annexin V-FITC/propidium iodide staining-based flow cytometric method (reference value: 3.07 %). It counts as functional. The procedure, abridged:
(§1)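 Jeko-1 cells were grown in RPMI-1640 with 10% FBS at 37 °C under 5% CO2. They were exposed to 0, 10, 100 or 1000 nM for 48 h, then apoptosis induction was analysed.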
On the technique in general: In flow cytometry, cells or beads pass a laser one at a time.

Series [3] relates to HCT-116. Put plainly: Antiproliferative activity against human HCT116 cells after 72 hrs by MTT assay. It counts as functional, cell-based. The conditions noted are these: HCT-116, 72 h.
The test system of series [4] is HepG2. The experiment in a line: Antiproliferative activity against human HepG2 cells after 72 hrs by MTT assay. The conditions noted are these: HepG2, 72 h. It counts as functional, cell-based.
In series [5] the test system is MCF7. The experiment in a line: Antiproliferative activity against human MCF7 cells after 72 hrs by MTT assay. It counts as functional, cell-based. The conditions noted are these: MCF7, 72 h.
A short description of series [6]: Cmax in Sprague-Dawley rat at 5 mg/kg, po measured upto 24 hrs by LC-MS/MS analysis. Details: dose 5 mg/kg, route oral. It counts as ADME, organism-based. The conditions noted are these: in vivo. The procedure, abridged:
(§2)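 SD rats (200-250 g), six per time point, given 5 mg/kg as a tail-vein bolus or orally. Blood was taken by cardiac puncture before dosing and at 5, 15, 30, 45 min and 1, 2, 4, 6, 8, 10, 12 and 24 h. Plasma was spun at 4000 g for 15 min at 4 °C and stored at -80 °C. Analysis was LC-MS/MS with multiple-reaction monitoring, followed by noncompartmental analysis.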

Series [7] concerns the target Histone deacetylase 2 (Homo sapiens, UniProt Q92769). Put plainly: Inhibition of recombinant full length human HDAC2 expressed in sf9 insect cells using Ac-peptide-AMC as substrate after 1 hr by fluorescence assay. It counts as cell-based.
The test system of series [8] is JeKo-1. Put plainly: Induction of apoptosis in human JeKo1 cells after 48 hrs by annexin V-FITC/propidium iodide staining-based flow cytometric method. It counts as functional, cell-based. The procedure, abridged:
as §1

Series [9] can be described thus: Half life in Sprague-Dawley rat plasma at 5 mg/kg, po measured upto 24 hrs by LC-MS/MS analysis. It counts as ADME, organism-based. The procedure, abridged: as §2
Series [10] deals with Histone deacetylase 4 (Homo sapiens, UniProt P56524). The experiment in a line: Inhibition of recombinant full length human HDAC4 expressed in sf9 insect cells using Ac-peptide-AMC as substrate after 1 hr by fluorescence assay.
Series [11] deals with JeKo-1. The experiment in a line: Induction of apoptosis in human JeKo1 cells assessed as viable cells at 10 nM after 48 hrs by annexin V-FITC/propidium iodide staining-based flow cytometric method (reference value: 91.6 %). The conditions noted are these: JeKo-1, 48 h, read-out: Activity. It counts as functional. The procedure, abridged:
as §1

The test system of series [12] is JeKo-1. Put plainly: Cell cycle arrest in human JeKo1 cells assessed as accumulation at S phase at 100 nM after 24 hrs by propidium iodide staining based flow cytometric analysis (reference value: 26.13 %). It counts as functional.
Series [13] is described as follows: Clearance in Sprague-Dawley rat at 5 mg/kg, iv measured upto 24 hrs by LC-MS/MS analysis. It counts as ADME, organism-based. The conditions noted are these: in vivo. The procedure, abridged:
as §2

A short description of series [14]: Antiproliferative activity against human ARD cells after 72 hrs by MTT assay. It counts as functional, cell-based.
Series [15] has as its system Daudi. The experiment in a line: Antitumour activity against human Daudi cells xenografted in NOD/SCID mouse assessed as DNA damage at 20 mg/kg, po treated on day 1,3 and 5 per week. It counts as functional, organism-based. The procedure, abridged: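 Daudi s.c. xenografts in female NOD/SCID mice (5–6 weeks) were randomized six per group at 100–200 mm3. Dosing was 10 mg/kg i.v. or 20 mg/kg p.o. in 8% HP-β-CD on days 1, 3 and 5 weekly. Tumors were collected at study end for immunohistochemistry, with comparison to the control group.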
A general note: A xenograft is tissue or cells of one species grown in another, often human tumour cells in immunodeficient mice.

Series [16] has as its system Daudi. Put plainly: Antitumour activity against human Daudi cells xenografted in NOD/SCID mouse assessed as reduction in tumour growth at 10 mg/kg, iv treated on day 1,3 and 5 per week and measured for every 2 days. It counts as functional. The conditions noted are these: read-out: TGI. The procedure, abridged: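 Daudi cells (107 in 100 µL serum-free RPMI 1640) were injected s.c. into the right flank of 5–6 week female NOD/SCID mice. At 100–200 mm3, mice were randomized six per group. Dosing was 10 mg/kg i.v. or 20 mg/kg p.o. in 8% HP-β-CD on days 1, 3 and 5 each week. Tumors were measured by caliper every 2 days, with TV = length × width² × 0.5.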

Series [17] addresses T1, Protein deacetylase HDAC6 (Homo sapiens) (UniProt Q9UBN7).
T1 sequence (whole entry): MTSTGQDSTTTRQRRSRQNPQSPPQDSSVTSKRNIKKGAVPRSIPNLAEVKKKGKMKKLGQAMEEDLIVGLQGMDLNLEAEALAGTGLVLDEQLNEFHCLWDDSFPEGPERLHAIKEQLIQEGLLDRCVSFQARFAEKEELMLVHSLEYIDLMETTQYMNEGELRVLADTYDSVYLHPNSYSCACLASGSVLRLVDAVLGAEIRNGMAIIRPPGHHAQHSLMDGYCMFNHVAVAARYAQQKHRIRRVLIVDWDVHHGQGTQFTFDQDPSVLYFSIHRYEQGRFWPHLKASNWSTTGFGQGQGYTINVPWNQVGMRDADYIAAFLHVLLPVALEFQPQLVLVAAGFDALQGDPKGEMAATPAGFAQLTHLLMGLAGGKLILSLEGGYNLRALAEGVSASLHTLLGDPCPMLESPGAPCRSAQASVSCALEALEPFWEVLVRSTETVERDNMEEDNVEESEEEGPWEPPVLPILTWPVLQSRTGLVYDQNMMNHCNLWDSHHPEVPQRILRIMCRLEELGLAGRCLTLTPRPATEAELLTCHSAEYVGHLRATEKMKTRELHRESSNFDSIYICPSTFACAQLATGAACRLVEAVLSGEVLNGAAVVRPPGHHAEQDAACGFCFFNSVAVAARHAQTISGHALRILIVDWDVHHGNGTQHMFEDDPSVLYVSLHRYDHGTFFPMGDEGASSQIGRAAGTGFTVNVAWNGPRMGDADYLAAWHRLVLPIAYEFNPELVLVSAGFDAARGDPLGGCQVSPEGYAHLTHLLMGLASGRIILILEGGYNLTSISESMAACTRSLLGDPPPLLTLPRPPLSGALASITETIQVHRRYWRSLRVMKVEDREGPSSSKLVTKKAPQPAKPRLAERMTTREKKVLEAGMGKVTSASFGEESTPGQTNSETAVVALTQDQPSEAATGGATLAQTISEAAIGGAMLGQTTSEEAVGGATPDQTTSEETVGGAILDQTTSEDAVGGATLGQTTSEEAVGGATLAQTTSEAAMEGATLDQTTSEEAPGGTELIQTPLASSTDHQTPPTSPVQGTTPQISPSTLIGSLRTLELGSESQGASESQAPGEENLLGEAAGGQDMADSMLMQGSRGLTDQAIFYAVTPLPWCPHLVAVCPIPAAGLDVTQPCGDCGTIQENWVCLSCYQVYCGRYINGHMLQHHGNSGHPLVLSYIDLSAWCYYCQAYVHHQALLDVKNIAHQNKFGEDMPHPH
The experiment in a line: Inhibition of recombinant full length HDAC6 (unknown origin) using Ac-peptide-AMC as substrate at 100 nM after 1 hr by fluorescence assay relative to control. The procedure, abridged:
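Full-length recombinant HDAC1 or HDAC6 was incubated with compound, trypsin and Ac-peptide-AMC substrate for 1 h at room temperature. Fluorescence was read at ex 355/em 460 nm. Inhibition was calculated against the DMSO vehicle control.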

Histone deacetylase 4, sequence (P56524 whole entry): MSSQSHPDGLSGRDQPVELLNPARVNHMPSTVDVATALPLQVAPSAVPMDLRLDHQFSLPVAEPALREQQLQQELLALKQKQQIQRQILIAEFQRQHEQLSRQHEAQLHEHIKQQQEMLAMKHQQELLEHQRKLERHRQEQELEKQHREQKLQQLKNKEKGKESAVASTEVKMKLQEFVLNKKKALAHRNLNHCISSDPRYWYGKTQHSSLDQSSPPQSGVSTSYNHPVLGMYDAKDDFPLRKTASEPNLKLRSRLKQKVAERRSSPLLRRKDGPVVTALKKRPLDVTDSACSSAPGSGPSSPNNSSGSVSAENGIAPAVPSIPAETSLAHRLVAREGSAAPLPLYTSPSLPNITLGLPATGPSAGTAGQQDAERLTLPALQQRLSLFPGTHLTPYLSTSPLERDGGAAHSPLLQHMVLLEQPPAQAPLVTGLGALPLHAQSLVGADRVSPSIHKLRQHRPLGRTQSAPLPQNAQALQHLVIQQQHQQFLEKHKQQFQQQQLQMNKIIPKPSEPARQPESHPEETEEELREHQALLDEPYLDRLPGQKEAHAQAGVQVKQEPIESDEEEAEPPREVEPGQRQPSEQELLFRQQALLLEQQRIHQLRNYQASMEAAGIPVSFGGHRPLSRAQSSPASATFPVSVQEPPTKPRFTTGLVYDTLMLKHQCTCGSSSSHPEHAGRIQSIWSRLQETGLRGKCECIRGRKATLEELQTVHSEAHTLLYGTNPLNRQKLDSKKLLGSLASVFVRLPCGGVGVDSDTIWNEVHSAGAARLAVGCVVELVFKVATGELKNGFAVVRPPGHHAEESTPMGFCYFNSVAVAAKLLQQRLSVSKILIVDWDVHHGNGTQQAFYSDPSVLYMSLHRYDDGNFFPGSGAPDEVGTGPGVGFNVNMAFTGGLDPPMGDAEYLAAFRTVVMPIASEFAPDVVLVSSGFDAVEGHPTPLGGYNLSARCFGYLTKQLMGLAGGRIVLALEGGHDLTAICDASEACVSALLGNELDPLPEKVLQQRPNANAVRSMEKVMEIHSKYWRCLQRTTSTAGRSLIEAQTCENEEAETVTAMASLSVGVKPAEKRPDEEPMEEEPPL
Histone deacetylase 2, sequence (Q92769 whole entry): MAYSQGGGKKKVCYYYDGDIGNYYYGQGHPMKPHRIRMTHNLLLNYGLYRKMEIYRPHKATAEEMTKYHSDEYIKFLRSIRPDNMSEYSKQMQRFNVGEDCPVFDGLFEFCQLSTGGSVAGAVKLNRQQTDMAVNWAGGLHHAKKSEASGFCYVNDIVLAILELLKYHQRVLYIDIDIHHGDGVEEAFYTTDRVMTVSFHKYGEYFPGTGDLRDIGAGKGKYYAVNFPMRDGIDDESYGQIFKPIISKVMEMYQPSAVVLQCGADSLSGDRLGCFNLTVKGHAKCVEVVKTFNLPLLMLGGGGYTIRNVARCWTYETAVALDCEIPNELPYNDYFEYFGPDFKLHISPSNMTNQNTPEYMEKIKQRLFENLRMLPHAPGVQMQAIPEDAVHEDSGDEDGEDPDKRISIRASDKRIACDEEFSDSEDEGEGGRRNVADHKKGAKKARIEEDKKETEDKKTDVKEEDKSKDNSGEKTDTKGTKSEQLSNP

The pIC50 is the negative decadic logarithm of the IC50, by convention in mol/L. The Cmax is the highest concentration seen after dosing. As usually defined, the half-life is the time needed for the level to fall by half in the phase considered. The low end stands for rapid decline, the high end for slow decline. As a reminder, the clearance is the rate of elimination divided by the concentration. A word on the inhibition: it is the change of the read-out against control, counted positive when it falls. Turning to `Cc1ccc(CN2CCC(c3noc(CN(C)c4ncc(C(=O)NO)cn4)n3)CC2)cc1`, the pIC50 is 7.40 in series [1]; 7.80 in series [3]; 7.89 in [4]; 7.84 in [5]; 8.44 in series [7]; 6.33 in series [10]. In series [14], this molecule gave a pIC50 of 7.35. The Activity was 2.24% in series [2], “Dose-dependent effect” in series [8] and 8.5% in series [12]. The molecule also showed a Cmax in [6] of 241 ng/mL. In series [9], this molecule showed a half-life of 1.01 h. Moreover, the viability at 0.01 µM in series [11] was found to be 91.8%. Also, the clearance in series [13] was 198 mL/min/kg. Also, the result in [15] was Active. The inhibition in vivo at 10 mg/kg in series [16] was 46.1%. Besides, the inhibition in [17] was found to be 71%.
